Test results: ChEMBL document CHEMBL5653631, “A Potent and Selective ULK1 Inhibitor Suppresses Autophagy and Sensitizes Cancer Cells to Nutrient Stress” (iScience, 2018)
Values belong to the molecule of their own block, whether it stands above or below them.

Key:
[1] = molecular target: Serine/threonine-protein kinase ATR (Homo sapiens) (UniProt Q13535); assay: Inhibition of human recombinant ATR at 500 nM related to control ULK1
How it was run: (§1)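 Panel of 327 recombinant human kinases, each assayed in vitro by radiometric activity assay in duplicate at a single inhibitor concentration per compound, chosen with reference to its ULK1 inhibition. Activity remaining was expressed as percent of vehicle control, and percent inhibition was calculated as 100 minus percent activity remaining.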

[2] = molecular target: Tyrosine-protein kinase receptor UFO (Homo sapiens) (UniProt P30530); assay: Inhibition of human recombinant AXL at 500 nM related to control ULK1; how it was run: as §1
Sequence of Tyrosine-protein kinase receptor UFO (Homo sapiens) (P30530 whole entry): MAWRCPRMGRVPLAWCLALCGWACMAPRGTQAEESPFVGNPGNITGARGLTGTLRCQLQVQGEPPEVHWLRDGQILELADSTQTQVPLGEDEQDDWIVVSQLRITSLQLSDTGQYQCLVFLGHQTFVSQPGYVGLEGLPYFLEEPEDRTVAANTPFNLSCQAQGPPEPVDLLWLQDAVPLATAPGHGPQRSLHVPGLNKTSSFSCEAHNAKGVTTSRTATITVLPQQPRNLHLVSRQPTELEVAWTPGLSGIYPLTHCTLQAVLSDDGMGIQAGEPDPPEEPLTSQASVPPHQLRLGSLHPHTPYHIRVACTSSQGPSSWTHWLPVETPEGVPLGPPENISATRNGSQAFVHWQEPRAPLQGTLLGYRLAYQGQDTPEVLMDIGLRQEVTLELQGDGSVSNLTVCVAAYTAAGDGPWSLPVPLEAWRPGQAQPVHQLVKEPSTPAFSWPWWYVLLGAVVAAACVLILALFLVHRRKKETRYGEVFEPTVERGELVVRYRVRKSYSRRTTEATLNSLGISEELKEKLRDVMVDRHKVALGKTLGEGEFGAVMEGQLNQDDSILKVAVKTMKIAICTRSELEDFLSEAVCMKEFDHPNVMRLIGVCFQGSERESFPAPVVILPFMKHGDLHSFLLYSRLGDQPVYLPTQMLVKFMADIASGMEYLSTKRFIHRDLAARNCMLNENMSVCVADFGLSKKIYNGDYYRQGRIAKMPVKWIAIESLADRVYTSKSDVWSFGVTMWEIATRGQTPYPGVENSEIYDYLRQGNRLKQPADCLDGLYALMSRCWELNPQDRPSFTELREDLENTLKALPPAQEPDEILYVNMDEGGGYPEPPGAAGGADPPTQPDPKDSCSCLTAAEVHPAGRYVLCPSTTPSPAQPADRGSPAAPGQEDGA

[3] = molecular target: Protein kinase C beta type (Homo sapiens) (UniProt P05771); assay: Inhibition of human recombinant PKCb at 500 nM related to control ULK1
[4] = molecular target: 5'-AMP-activated protein kinase catalytic subunit alpha-1 (Homo sapiens) (UniProt Q13131); assay: Inhibition of human recombinant AMPKa1 at 500 nM related to control ULK1; how it was run: as §1
Sequence of 5'-AMP-activated protein kinase catalytic subunit alpha-1 (Homo sapiens) (Q13131 whole entry, looked up): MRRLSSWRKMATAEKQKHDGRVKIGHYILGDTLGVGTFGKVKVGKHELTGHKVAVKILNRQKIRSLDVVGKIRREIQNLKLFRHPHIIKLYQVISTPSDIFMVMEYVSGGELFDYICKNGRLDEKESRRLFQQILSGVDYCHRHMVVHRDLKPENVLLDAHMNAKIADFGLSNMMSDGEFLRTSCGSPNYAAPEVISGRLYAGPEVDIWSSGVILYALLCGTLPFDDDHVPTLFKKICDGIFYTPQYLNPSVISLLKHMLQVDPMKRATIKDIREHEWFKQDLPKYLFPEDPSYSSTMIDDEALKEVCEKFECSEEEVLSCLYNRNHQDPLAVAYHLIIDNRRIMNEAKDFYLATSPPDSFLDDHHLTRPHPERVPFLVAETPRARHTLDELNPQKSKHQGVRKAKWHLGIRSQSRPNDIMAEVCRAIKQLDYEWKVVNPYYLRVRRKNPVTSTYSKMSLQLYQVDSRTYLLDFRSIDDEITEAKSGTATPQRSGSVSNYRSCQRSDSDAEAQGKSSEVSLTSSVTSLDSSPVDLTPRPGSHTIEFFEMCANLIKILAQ

[5] = molecular target: Serine/threonine-protein kinase PLK3 (Homo sapiens) (UniProt Q9H4B4); assay: Inhibition of human recombinant PLK3 at 500 nM in presence of ATP by radiometric assay relative to control
[6] = molecular target: T1, Serine/threonine-protein kinase BRSK2 (Homo sapiens) (UniProt Q8IWQ3); assay: Inhibition of human recombinant BRSK2 at 500 nM related to control ULK1
T1 sequence (whole entry): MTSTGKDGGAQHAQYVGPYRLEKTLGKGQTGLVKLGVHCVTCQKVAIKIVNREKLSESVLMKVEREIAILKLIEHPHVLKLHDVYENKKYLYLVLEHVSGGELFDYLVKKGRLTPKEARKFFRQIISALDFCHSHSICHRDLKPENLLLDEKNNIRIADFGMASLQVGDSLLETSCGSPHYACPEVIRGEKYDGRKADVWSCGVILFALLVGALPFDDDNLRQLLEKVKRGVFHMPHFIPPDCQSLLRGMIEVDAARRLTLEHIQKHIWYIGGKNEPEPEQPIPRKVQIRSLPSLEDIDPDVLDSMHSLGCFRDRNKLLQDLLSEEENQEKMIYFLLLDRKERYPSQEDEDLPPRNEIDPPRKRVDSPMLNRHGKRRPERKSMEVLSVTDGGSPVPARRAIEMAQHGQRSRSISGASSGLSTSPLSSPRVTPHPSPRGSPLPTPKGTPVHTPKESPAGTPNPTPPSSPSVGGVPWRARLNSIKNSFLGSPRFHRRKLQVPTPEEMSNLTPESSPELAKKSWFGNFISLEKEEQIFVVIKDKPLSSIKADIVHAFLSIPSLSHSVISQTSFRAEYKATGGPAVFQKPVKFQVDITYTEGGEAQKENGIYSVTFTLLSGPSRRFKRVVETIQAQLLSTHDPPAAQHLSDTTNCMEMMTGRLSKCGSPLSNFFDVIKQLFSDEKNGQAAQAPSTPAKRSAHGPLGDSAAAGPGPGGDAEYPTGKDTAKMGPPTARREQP

[7] = molecular target: Casein kinase II subunit alpha (Homo sapiens) (UniProt P68400); assay: Inhibition of human recombinant CK2a1 at 40 nM in presence of ATP by radiometric assay relative to control
Sequence of Casein kinase II subunit alpha (Homo sapiens) (P68400 whole entry, looked up): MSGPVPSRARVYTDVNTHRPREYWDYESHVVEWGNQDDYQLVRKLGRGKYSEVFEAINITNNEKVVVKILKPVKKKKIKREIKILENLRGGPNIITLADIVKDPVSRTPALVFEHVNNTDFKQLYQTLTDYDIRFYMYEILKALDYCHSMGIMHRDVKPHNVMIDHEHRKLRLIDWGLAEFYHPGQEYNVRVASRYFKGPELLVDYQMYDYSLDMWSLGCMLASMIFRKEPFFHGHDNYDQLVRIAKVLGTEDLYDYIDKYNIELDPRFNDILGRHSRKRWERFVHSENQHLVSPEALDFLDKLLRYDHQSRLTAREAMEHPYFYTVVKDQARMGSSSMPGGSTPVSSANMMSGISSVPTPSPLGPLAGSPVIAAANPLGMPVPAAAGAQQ

[8] = molecular target: T2, Ephrin type-A receptor 3 (Homo sapiens) (UniProt P29320); assay: Inhibition of human recombinant EphA3 at 40 nM in presence of ATP by radiometric assay relative to control
T2 sequence (whole entry): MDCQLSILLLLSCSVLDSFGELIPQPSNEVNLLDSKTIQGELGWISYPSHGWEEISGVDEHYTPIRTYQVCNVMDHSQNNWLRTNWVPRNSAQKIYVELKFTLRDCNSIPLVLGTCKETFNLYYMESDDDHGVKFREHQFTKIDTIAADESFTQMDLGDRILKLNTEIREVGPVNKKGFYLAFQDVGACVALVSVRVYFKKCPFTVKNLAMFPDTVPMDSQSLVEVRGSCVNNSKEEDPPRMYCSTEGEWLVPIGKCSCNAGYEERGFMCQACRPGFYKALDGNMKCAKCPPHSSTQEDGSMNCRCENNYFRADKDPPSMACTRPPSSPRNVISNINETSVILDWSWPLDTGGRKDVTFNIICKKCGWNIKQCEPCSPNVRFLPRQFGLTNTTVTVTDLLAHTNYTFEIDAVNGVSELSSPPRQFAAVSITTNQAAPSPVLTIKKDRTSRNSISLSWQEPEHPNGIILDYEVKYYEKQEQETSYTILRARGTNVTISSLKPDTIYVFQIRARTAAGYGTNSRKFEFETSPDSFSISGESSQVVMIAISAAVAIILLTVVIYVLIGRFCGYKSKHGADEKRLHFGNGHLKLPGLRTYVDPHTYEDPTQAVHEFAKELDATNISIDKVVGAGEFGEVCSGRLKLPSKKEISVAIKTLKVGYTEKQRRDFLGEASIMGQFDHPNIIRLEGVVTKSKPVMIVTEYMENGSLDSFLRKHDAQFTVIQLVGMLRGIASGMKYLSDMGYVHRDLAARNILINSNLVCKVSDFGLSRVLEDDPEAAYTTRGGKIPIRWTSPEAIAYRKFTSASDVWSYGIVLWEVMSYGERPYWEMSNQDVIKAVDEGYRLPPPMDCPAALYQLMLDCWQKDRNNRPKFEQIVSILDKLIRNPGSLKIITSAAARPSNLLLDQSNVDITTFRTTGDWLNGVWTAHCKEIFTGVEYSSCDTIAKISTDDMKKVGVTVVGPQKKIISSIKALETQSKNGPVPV

[9] = molecular target: Macrophage colony-stimulating factor 1 receptor (Homo sapiens) (UniProt P07333); assay: Inhibition of human recombinant FMS at 40 nM related to control ULK1
Sequence of Macrophage colony-stimulating factor 1 receptor (Homo sapiens) (P07333 whole entry): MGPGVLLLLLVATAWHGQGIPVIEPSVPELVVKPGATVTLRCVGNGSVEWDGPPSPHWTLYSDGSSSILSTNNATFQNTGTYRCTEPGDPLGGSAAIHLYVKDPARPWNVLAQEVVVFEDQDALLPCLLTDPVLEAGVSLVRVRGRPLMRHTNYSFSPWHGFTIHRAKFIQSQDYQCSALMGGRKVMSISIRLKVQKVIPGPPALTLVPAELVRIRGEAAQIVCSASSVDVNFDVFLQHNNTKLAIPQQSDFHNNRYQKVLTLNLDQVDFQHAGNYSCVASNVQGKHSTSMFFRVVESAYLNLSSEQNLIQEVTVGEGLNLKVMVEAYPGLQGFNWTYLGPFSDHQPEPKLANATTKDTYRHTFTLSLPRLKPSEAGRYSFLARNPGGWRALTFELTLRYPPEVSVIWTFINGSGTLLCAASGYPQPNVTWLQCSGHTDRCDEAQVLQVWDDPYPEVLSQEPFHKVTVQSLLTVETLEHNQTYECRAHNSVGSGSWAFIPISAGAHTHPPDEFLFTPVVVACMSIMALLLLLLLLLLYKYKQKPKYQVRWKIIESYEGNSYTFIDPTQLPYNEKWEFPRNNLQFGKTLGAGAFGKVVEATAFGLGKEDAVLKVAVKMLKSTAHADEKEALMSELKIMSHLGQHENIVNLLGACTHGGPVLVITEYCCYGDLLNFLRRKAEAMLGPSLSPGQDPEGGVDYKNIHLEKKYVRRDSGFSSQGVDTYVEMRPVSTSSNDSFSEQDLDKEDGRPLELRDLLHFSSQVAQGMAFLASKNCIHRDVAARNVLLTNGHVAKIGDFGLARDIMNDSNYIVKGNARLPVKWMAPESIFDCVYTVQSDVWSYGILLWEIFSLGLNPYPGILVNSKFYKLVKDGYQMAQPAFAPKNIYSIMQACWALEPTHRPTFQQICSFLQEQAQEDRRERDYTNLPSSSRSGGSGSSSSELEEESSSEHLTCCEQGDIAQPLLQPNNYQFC

[10] = molecular target: Serine/threonine-protein kinase WNK3 (Homo sapiens) (UniProt Q9BYP7); assay: Inhibition of human recombinant Wnk3 at 40 nM in presence of ATP by radiometric assay relative to control
[11] = molecular target: Calcium/calmodulin-dependent protein kinase type II subunit beta (Homo sapiens) (UniProt Q13554); assay: Inhibition of human recombinant CaMK2b at 15 nM in presence of ATP by radiometric assay relative to control
Sequence of Calcium/calmodulin-dependent protein kinase type II subunit beta (Homo sapiens) (Q13554 whole entry): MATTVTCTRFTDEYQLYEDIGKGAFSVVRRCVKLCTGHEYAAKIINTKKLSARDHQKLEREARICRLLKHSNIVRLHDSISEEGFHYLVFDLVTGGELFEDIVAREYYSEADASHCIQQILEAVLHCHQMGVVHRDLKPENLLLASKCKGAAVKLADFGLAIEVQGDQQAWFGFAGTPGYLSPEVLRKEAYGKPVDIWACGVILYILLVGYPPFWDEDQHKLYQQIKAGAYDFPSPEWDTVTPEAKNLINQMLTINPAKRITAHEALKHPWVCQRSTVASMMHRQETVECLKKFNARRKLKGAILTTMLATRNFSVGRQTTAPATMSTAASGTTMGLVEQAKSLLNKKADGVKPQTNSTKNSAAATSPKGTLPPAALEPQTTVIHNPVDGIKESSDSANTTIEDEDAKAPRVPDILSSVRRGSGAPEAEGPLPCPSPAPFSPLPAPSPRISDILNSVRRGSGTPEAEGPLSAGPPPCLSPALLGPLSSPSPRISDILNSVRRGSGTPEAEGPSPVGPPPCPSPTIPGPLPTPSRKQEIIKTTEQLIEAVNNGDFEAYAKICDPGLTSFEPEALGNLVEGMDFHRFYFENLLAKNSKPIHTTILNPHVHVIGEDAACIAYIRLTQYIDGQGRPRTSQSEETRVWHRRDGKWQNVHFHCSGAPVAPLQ

[12] = molecular target: Glycogen synthase kinase-3 alpha (Homo sapiens) (UniProt P49840); assay: Inhibition of human recombinant GSK3A at 15 nM in presence of ATP by radiometric assay relative to control
Sequence of Glycogen synthase kinase-3 alpha (Homo sapiens) (P49840 2-483 limits assumed): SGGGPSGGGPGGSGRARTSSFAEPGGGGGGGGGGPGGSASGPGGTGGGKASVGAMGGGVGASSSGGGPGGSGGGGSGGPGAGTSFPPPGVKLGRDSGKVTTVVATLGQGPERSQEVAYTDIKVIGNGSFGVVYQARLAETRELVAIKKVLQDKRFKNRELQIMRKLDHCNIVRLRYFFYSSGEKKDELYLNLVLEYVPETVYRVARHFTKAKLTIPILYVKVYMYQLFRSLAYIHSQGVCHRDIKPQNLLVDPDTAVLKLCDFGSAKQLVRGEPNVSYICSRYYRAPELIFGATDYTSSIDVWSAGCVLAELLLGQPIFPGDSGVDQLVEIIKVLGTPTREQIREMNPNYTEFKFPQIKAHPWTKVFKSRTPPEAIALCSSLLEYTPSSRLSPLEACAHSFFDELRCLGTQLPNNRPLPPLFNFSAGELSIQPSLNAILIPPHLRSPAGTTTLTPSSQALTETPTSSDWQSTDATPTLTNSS

[13] = molecular target: Serine/threonine-protein kinase 32C (Homo sapiens) (UniProt Q86UX6); assay: Inhibition of human recombinant YANK3 at 15 nM in presence of ATP by radiometric assay relative to control
Sequence of Serine/threonine-protein kinase 32C (Homo sapiens) (Q86UX6 whole entry): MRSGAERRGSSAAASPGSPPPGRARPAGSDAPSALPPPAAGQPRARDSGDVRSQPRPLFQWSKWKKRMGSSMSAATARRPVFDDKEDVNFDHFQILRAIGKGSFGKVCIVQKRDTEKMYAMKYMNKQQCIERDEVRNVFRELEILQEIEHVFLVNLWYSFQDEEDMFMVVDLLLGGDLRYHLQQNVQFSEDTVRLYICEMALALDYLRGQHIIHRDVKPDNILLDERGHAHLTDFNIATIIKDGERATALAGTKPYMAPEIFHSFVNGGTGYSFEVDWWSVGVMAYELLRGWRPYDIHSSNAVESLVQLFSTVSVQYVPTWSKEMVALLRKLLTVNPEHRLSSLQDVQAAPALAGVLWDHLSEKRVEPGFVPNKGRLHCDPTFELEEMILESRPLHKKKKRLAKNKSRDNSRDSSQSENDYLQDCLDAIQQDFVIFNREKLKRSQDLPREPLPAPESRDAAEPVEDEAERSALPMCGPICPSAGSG

[14] = molecular target: Tyrosine-protein kinase SYK (Homo sapiens) (UniProt P43405); assay: Inhibition of human recombinant SYK at 15 nM related to control ULK1
[15] = molecular target: Transient receptor potential cation channel subfamily M member 7 (Homo sapiens) (UniProt Q96QT4); assay: Inhibition of human recombinant ChaK1 at 15 nM related to control ULK1

fold change (FC) [1]: 0 | fold change (FC) [2]: 0.07 | fold change (FC) [3]: 0.09 | fold change (FC) [4]: 0.69 | inhibition [5]: 0% | fold change (FC) [6]: 0.04
Structure (SMILES): CNC(=O)c1ccccc1Oc1nc(Nc2cc(OC)c(OC)c(OC)c2)ncc1Br

inhibition [7]: 7% | inhibition [8]: 15% | fold change (FC) [9]: 0.01 | inhibition [10]: 3%
Structure (SMILES): O=C(N[C@@H](C1CC1)C(F)(F)F)c1cc(-c2cnn3cc(-c4ccc(F)cc4)cnc23)cs1

inhibition [11]: 10% | inhibition [12]: 0% | inhibition [13]: 3% | fold change (FC) [14]: 0 | fold change (FC) [15]: 0.14
Structure (SMILES): CC(C)[C@H](NC(=O)c1cc(-c2cnn3cc(-c4ccc(OCCN5CCCCC5)cc4)cnc23)cs1)C(F)(F)F
